Experimental data published in publication PMC8415080 (Pharmacology Research & Perspectives, 2021).

Columns and labels:
[1] = target: Complex I purified from bovine heart (Bos taurus, UniProt P03887+P17694+P42026); assay: MitoTox Complex I OxPhos Activity Assay; format: biochemical
In short: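 MitoTox Complex I kit: Complex I purified from bovine heart and immunocaptured on the plate by specific antibodies. Activity followed as the decrease in absorbance at 340 nm from NADH oxidation.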

[2] = tested on: mitochondria isolated from liver of OF1; format: biochemical; details: 7.5 µM
In short: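 Polarographic measurement of oxidation and phosphorylation rates in mitochondria isolated from liver of female OF1 mice, over a range of test compound doses.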

[3] = tested on: MDA‐MB231 cells; assay: Mitochondrial ATP content; format: cell-based; details: Homo sapiens, MDA-MB-231, 1 h, read-out: IC50 mitochondrial ATP production
In short: (§1)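 Cells (8000/well) were incubated 18 h at 37℃ (5% CO2). Test compound was added at half‐log doses, final 10 nM–10 µM, to paired plates for 1 h, with or without 100 µM iodoacetate. ATP was read by CellTiter‐Glo luminescence: mitochondrial ATP with iodoacetate, global ATP without. Mean ± SD.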

[4] = tested on: Hep3B cells; assay: Mitochondrial ATP content; format: cell-based; details: Homo sapiens, 1 h, read-out: IC50 mitochondrial ATP production
In short: as §1

[5] = tested on: U87 cells; assay: Mitochondrial ATP content; format: cell-based; details: Homo sapiens, U-87 MG, 1 h, read-out: IC50 mitochondrial ATP production
In short: as §1

[6] = tested on: 198 kinases; assay: DiscoverX KiNativ in situ kinase selectivity panel on live Jurkat cells; format: cell-based; details: 10 µM
[7] = target: MLK2 (Homo sapiens, UniProt Q02779); assay: as above; format: cell-based; details: 10 µM
[8] = target: A2AR (Homo sapiens, UniProt P29274); assay: Cerep in vitro safety screen, competition with reference ligand binding; details: 10 µM
In short: (§2)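 Cerep in vitro safety screen: test compound at 10 µM assessed for competition with reference ligand binding across a panel of 300 receptors.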

[9] = target: CCK1R (Homo sapiens, UniProt P32238); assay: as above; details: 10 µM
In short: as §2

[10] = target: CCK2R (Homo sapiens, UniProt P32239); assay: as above; details: 10 µM
In short: as §2

[11] = Plasma pharmacokinetics after intravenous and oral administration; format: in vivo, C57BL/6J mice
In short: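 Plasma pharmacokinetics in C57BL/6J mice: intravenous test compound at 3 mg/kg, and escalating oral doses of 10, 30 and 75 mg/kg.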

[12] = Tissue distribution after single oral administration; format: in vivo, C57BL/6J mice; details: male, C57BL/6J, mouse, 30 mg/kg
[13] = target: OATP1B1 (Homo sapiens, UniProt Q9Y6L6); assay: In vitro transporter inhibition; format: in vitro ADME
[14] = target: OATP1B3 (Homo sapiens, UniProt Q9NPD5); assay: In vitro transporter inhibition; format: in vitro ADME
[15] = target: BCRP (Homo sapiens, UniProt Q9UNQ0); assay: In vitro transporter inhibition; format: in vitro ADME
[16] = target: OAT1 (Homo sapiens, UniProt Q4U2R8); assay: In vitro transporter inhibition; format: in vitro ADME
[17] = target: OCT1 (Homo sapiens, UniProt O15245); assay: In vitro transporter inhibition; format: in vitro ADME
[18] = target: MRP2 (Homo sapiens, UniProt Q92887); assay: In vitro transporter inhibition; format: in vitro ADME
[19] = target: P‐gp (Homo sapiens, UniProt P08183); assay: In vitro transporter inhibition; format: in vitro ADME; details: expressed in MDCKII
[20] = tested on: ferret; assay: Ferret model of emesis; format: in vivo; details: increasing doses; for induction of emesis (retches and vomits): 2 h test
[21] = tested on: KARPAS 422 cells; assay: Proliferation assay; format: cell-based; details: Homo sapiens, KARPAS-422, read-out: IC50 proliferation
[22] = tested on: KARPAS 422 cells; assay: Glucose and lactate levels; format: cell-based, human
[23] = tested on: OxPhos‐Eµ‐Myc and glycolytic‐Eµ‐Myc lymphoma cells; assay: In vitro cell death assay; format: cell-based, mouse; details: 10 µM, 24 h, DAPI positive cells
In short: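 Primary Eμ‐Myc cells were maintained in DMEM with 10% FBS, 2‐mercaptoethanol (50 µM), L‐asparagine (0.37 mM) and HEPES (10 mM, pH 7.4). Cells (2 × 10^5/well) were exposed to test compound or DMSO for 24 h, stained with DAPI (0.5 µg/ml) and analysed by flow cytometry. Cell death = % DAPI‐positive in treated cells ÷ % DAPI‐positive in control. Mean of 4 independent experiments, 5 clones per group.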

[24] = tested on: glycolytic‐Eµ‐Myc lymphoma; assay: B‐cell lymphoma in vivo study, glycolytic‐Eµ‐Myc; set-up: species or system C57BL/6 mice; details: 30 mg/kg p.o. QD, glycolytic‐Eµ‐Myc‐bearing mice
In short: (§3)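 Syngeneic female C57BL/6J Ola Hsd mice, 6 weeks old, received 1 × 10^5 viable Eμ‐Myc cells in PBS by tail vein. Oral dosing began 6 days later, when inguinal nodes became palpable: 30 mg/kg daily at 10 ml/kg in PEG200/Solutol HS15/water (30%/5%/65%), or vehicle alone; n = 10/group. Weight and node palpation every 2–3 days. Mice sacrificed at illness signs; node tumors and spleens weighed. Kaplan–Meier survival, log‐rank test.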

[25] = tested on: OxPhos‐Eµ‐Myc lymphoma; assay: B‐cell lymphoma in vivo study, OxPhos‐Eµ‐Myc; set-up: species or system C57BL/6 mice; details: 30 mg/kg p.o. QD, OxPhos‐Eµ‐Myc‐bearing mice
In short: as §3

[26] = tested on: LL/2 cells; assay: Proliferation assay; format: cell-based; details: Mus musculus, LL/2, read-out: apparent IC50 proliferation
[27] = tested on: LL/2 cells; assay: Apoptosis assay; format: cell-based, mouse; details: LL/2, even at 10 µM
[28] = tested on: H460 cells; assay: Proliferation assay; format: cell-based, human
[29] = tested on: H460 cells; assay: Apoptosis assay; format: cell-based, human
[30] = tested on: H460‐luc2 orthotopic tumors; assay: Orthotopic H460 lung tumor model; format: in vivo, Balb/CJ‐Nude mice; details: 30 mg/kg p.o. QD from D7
In short: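 Male Balb/c Nude mice, 7 weeks old, were anaesthetised i.p. with Rompun (20 mg/kg) plus Imalgene (100 mg/kg). They were inoculated intrabronchially via an oral catheter with 25 µl of H460‐Luc2 cells at 20 million/ml in PBS. Mice were allocated by bioluminescence at D7 and dosed orally at 30 mg/kg daily for 15 days (3 mg/ml in PEG200/Solutol HS15/water 30%/5%/65%, 10 ml/kg) or vehicle; n = 9/group. Imaging at D7/D14/D21 used 12 min post i.p. D‐luciferin (2 mg). Tumors were measured at termination; t‐test.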

[31] = tested on: H460‐LKB1 cells; assay: Total and mitochondrial ATP content; format: cell-based, human; details: H460‐LKB1, whatever the dose
In short: as §1

[32] = tested on: H460‐LKB1 cells; assay: Apoptosis assay; format: cell-based, human; details: H460‐LKB1, even at 10 µM
[33] = tested on: H460‐LKB1 cells; assay: mTOR/AMPK pathway signaling; format: cell-based, human; details: H460‐LKB1, within minutes after exposure
[34] = tested on: H460 WT cells; assay: mTOR/AMPK pathway signaling; format: cell-based, human; details: WT H460, over 60 min
[35] = tested on: mouse acute myeloid leukemia; details: ref Luna Yolba, in revision; cited from earlier work
[36] = tested on: patients; details: 18 patients with advanced solid tumors; cited from earlier work
[37] = tested on: H460 cells; assay: Total and mitochondrial ATP content; format: cell-based, human
In short: as §1

[38] = tested on: H460 cells; assay: Mitochondria respiration profiling; format: cell-based, human
In short: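 On the XF96, basal OCR was followed by injection of test compound doses (10X), then oligomycin (1 µg/ml), FCCP, and rotenone plus antimycin A (1 µM each). Cycles were 4 min mix, 3 min measure; control injections were medium. OCR expressed as fold of vehicle.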

[39] = tested on: patients; details: no reference given; cited from earlier work

Chain of CCK2R (P32239 whole entry, species assumed): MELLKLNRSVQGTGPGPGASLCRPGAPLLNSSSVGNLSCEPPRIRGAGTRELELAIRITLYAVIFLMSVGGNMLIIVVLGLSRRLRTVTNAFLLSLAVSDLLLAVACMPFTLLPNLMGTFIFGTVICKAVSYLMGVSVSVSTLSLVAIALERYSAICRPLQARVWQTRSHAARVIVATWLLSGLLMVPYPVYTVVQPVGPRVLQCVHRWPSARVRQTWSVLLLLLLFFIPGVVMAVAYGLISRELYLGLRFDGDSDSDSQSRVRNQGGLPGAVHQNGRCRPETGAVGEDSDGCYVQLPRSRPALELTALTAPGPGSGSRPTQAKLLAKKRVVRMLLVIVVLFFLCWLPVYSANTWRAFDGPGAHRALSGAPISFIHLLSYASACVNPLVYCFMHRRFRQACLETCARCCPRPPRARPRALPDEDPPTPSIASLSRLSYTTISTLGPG
Chain of OAT1 (Q4U2R8 whole entry, species assumed): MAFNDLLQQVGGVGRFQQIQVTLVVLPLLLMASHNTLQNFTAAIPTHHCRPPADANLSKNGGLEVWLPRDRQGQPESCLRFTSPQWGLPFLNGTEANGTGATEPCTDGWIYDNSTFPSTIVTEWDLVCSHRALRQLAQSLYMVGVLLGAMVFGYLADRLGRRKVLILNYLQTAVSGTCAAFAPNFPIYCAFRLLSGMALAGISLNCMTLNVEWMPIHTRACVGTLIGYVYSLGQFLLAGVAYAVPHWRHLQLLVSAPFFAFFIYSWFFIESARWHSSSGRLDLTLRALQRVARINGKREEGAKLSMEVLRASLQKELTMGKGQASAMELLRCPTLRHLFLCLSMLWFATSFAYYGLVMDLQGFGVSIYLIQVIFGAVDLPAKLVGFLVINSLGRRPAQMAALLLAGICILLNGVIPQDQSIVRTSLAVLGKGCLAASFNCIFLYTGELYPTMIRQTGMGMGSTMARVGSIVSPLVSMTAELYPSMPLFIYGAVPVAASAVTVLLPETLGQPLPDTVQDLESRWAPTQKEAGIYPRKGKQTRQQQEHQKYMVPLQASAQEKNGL
Chain of OCT1 (O15245 whole entry): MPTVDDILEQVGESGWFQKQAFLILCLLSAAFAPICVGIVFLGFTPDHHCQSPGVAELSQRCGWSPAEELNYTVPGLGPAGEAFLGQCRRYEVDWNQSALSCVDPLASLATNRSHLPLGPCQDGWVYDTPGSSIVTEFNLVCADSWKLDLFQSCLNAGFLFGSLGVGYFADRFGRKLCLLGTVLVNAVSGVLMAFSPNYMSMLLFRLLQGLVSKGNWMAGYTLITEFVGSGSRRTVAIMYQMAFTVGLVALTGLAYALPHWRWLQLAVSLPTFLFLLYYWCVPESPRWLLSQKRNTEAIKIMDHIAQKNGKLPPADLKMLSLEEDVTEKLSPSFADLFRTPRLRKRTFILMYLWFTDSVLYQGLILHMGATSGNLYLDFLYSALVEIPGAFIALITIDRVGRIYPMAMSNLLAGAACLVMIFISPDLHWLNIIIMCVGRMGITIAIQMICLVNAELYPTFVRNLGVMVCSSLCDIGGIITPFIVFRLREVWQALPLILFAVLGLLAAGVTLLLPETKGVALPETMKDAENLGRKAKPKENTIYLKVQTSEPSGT
Chain of BCRP (Q9UNQ0 whole entry, species assumed): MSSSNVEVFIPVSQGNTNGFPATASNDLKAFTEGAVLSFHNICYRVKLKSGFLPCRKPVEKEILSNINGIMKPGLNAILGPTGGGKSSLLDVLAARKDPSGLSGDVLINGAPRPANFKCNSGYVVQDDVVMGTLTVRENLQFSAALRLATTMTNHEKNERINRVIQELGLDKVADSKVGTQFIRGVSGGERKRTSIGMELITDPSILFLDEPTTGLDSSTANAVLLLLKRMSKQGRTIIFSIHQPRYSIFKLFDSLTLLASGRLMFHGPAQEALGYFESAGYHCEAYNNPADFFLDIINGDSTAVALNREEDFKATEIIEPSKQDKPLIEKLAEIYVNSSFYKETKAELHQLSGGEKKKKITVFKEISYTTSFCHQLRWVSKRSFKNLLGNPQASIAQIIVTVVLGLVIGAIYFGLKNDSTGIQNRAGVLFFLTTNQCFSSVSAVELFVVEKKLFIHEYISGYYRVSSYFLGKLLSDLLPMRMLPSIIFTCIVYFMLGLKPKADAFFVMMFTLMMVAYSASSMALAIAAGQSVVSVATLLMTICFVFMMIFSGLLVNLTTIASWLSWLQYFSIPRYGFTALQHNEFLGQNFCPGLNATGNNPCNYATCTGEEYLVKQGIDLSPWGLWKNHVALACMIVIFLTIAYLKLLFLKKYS
Chain of OATP1B3 (Q9NPD5 whole entry): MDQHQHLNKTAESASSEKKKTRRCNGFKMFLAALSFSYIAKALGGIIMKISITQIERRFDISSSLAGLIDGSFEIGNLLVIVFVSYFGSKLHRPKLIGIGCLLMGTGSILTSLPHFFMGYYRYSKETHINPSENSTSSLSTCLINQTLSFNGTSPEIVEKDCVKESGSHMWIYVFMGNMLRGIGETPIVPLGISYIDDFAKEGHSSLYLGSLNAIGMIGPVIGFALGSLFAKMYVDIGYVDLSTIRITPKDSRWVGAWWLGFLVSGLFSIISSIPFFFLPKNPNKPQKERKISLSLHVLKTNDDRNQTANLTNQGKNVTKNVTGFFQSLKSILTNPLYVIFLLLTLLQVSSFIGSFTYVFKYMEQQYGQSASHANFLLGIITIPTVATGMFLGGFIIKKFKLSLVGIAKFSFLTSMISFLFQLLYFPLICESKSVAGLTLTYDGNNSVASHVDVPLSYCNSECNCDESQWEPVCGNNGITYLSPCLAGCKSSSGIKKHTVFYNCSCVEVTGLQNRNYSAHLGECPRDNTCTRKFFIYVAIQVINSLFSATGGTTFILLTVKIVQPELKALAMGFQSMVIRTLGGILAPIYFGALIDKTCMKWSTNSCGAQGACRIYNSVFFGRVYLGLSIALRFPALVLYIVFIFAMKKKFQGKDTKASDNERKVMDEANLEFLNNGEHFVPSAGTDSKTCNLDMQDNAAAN
Chain of MRP2 (Q92887 whole entry, species assumed): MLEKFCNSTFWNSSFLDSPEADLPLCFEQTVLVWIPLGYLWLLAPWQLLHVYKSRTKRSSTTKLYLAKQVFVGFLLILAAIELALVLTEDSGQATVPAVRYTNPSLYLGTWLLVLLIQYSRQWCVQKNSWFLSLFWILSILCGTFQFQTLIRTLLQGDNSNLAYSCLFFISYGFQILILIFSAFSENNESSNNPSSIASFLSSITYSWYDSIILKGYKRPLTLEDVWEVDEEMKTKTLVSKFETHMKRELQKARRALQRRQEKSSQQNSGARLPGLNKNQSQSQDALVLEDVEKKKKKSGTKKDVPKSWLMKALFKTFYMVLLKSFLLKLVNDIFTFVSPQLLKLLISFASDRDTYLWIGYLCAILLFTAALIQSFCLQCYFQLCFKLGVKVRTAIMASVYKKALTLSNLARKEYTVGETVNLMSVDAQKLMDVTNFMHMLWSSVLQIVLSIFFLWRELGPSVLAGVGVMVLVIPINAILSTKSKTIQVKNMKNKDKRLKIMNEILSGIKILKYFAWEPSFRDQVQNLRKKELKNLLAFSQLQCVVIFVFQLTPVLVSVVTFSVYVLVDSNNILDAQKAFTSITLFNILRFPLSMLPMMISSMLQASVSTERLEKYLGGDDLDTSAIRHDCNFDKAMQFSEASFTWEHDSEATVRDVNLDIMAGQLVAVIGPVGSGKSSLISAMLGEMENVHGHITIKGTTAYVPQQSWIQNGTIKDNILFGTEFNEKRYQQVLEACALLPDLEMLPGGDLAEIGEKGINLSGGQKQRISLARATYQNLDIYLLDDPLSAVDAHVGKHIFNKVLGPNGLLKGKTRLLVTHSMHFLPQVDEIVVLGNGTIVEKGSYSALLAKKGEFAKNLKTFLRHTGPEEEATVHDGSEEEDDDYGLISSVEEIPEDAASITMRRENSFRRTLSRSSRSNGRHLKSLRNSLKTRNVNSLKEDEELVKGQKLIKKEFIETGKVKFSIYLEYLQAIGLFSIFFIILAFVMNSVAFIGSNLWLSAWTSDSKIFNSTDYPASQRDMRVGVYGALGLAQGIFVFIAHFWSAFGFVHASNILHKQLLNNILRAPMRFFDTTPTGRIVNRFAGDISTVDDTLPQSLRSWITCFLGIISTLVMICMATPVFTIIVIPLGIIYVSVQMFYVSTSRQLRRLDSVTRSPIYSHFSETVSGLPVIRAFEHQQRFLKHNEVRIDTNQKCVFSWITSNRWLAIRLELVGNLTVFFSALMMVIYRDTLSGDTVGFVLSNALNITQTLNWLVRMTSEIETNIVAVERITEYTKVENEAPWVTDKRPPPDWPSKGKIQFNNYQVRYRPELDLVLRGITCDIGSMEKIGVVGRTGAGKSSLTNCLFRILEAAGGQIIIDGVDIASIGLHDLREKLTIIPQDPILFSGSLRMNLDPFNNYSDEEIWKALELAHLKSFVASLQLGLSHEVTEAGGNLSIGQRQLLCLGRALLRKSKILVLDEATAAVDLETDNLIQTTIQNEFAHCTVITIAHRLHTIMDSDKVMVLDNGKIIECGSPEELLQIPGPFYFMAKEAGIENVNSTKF
Chain of A2AR (P29274 whole entry): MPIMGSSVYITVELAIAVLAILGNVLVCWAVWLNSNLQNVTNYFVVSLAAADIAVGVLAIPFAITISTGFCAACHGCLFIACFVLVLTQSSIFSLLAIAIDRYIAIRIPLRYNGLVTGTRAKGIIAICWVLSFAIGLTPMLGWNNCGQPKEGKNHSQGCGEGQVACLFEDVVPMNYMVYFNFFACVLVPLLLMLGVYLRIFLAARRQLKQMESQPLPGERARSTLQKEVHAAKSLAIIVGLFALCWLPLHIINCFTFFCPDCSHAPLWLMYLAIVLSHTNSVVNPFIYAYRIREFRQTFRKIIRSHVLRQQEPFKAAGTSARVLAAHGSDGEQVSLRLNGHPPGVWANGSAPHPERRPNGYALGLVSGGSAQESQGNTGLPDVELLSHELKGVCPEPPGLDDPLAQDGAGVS

SMILES: COc1ccc(C(O)COc2ccc(-c3csc(-c4ccc(OCC(O)c5ccc(OC)c(OC)c5)cc4)n3)cc2)cc1OC (stereo not shown) [EVT‐701, 1‐(3,4‐dimethoxyphenyl)‐2‐[4‐[2‐[4‐[2‐(3,4‐dimethoxyphenyl)‐2‐hydroxy‐ethoxy]phenyl]‐thiazol‐4‐yl]‐phenoxy]ethanol]
- IC50 [1]: 300 nM
- inhibition of NADH oxidation and phosphorylation of ADP into ATP [2]: 80%
- IC50 [3]: 52 ± 18 nM
- IC50 [4]: 81 ± 12 nM
- IC50 [5]: 74 ± 38 nM
- inhibition of kinase activity, any of the 198 kinases of the panel [6]: ≤ 30%
- increase of MLK2 activity [7]: more than 30%
- decrease of ligand binding to A2AR [8]: more than 50%
- increase of ligand binding to CCK1R [9]: more than 50%
- increase of ligand binding to CCK2R [10]: more than 50%
- F (bioavailability) ([11]; AUC of 10 mg/kg oral dose vs AUC of intravenous dose, 10 mg/kg): 64%
- half-life ([11]; C57BL/6J, mouse, plasma, po, 10 mg/kg): 4.1 h
- dose‐proportionality ([11]; oral 10, 30 and 75 mg/kg): conserved from 10 to 75 mg/kg
- Kp ([12]; brain): 0.25
- Kp ([12]; heart): 4.2
- Kp ([12]; kidney): 4.5
- Kp ([12]; liver): 5.9
- Kp ([12]; lung): 2.3
- Kp ([12]; pancreas): 4.5
- IC50 [13]: 1100 ± 100 nM
- IC50 [14]: 2400 ± 200 nM
- IC50 [15]: 4100 ± 2700 nM
- IC50 [16]: > 30000 nM
- IC50 [17]: > 30000 nM
- IC50 [18]: > 30000 nM
- P‐gp transport [19]: not affected
- what limited dose escalation [20]: by solubility
- induction of emesis (retches and vomits) [20]: didn't
- IC50 [21]: 188 ± 50 nM
- glucose consumption and lactate release [22]: increased glucose consumption and lactate release
- sensitivity to cell death induction, OxPhos‐Eµ‐Myc vs glycolytic‐Eµ‐Myc cells [23]: more sensitive
- overall survival [24]: no effect
- weight of lymphomas vs Vehicle [24]: similar
- progression‐free survival ([24]; data not shown): no effect
- lymphomas harvested vs Vehicle [25]: significantly smaller
- overall survival [25]: significant increase
- progression‐free survival ([25]; not shown): significant increase
- IC50 [26]: 295 ± 52 nM
- cell death induction [27]: no significant cell death
- IC50 ([28]; Homo sapiens, NCI-H460, read-out: apparent IC50 proliferation): 68 ± 27 nM
- IC50 ([29]; Homo sapiens, NCI-H460, read-out: IC50 apoptosis induction): 96 ± 28 nM
- decrease of tumor volume at D21 [30]: 60%
- total ATP [31]: remains unchanged
- induction of apoptosis [32]: no induction of apoptosis
- phosphorylation of 4E‐BP1 (Serine 65), Raptor and ACC downstream of AMPK [33]: increased phosphorylation state
- 4E‐BP1, Raptor and ACC phosphorylation [34]: unaffected
- rescue of inhibitory effect on respiration [35]: rescued by succinate

SMILES: Cc1nc(-c2nc(-c3ccc(OC(F)(F)F)cc3)no2)nn1Cc1cccc(N2CCC(S(C)(=O)=O)CC2)c1 [IACS‐010759]
- tolerability in phase 1 [36]: well‐tolerated

SMILES: Cc1cc(-c2nc(-c3ccc(OC(F)(F)F)cc3)no2)nn1Cc1ccnc(N2CCN(C3CC3)CC2)c1 [BAY87‐2243, reference compound]
- what limited dose escalation [20]: limited by toxicity
- induction of emesis (retches and vomits) [20]: induced retches and vomits from half of the first patient Cmax
- dose at which mitochondrial ATP production is significantly inhibited [37]: less than or equal to 1 nM
- dose at which an effect on OCR is detected [38]: above 100 nM
- dose at which proliferation is significantly inhibited ([28]; H460): less than or equal to 1 nM
- dose at which apoptosis is significantly affected (printed: inhibited) ([29]; H460): less than or equal to 1 nM
- emesis in patients, clinical phase 1 [39]: induction of emesis in patients
